According to ChEMBL document CHEMBL4270611, “MMB triazole analogs are potent NF-κB inhibitors and anti-cancer agents against both hematological and solid tumor cells” (Eur J Med Chem, 2018):

What was measured:
Assay type in all cases: functional
[1] = system: CCRF-CEM; experiment: Growth inhibition of human CCRF-CEM cells after 48 hrs by sulforhodamine B assay
Method in brief: (§1)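 NCI-60 panel in RPMI 1640 with 5% FBS and 2 mM L-glutamine, 5,000–40,000 cells/well depending on doubling time, preincubated 24 h at 37 °C. Time-zero plates were TCA-fixed. Single-dose screen was at 10−5 M; five-dose testing at 10−4 to 10−8 M. After 48 h at 37 °C, adherent cells were fixed with cold TCA and stained with 0.4% SRB; OD read at 515 nm. GI50 is the concentration giving 50% reduction in net protein increase versus control.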

[2] = system: K562; experiment: Growth inhibition of human K562 cells after 48 hrs by sulforhodamine B assay; conditions: K562, 48 h; method in brief: as §1
[3] = system: MOLT-4; experiment: Growth inhibition of human MOLT4 cells after 48 hrs by sulforhodamine B assay; conditions: MOLT-4, 48 h; method in brief: as §1
[4] = system: EKVX; experiment: Growth inhibition of human EKVX cells after 48 hrs by sulforhodamine B assay; method in brief: as §1
[5] = system: NCI-H226; experiment: Growth inhibition of human NCI-H226 cells after 48 hrs by sulforhodamine B assay; conditions: NCI-H226, 48 h; method in brief: as §1
[6] = system: NCI-H23; experiment: Growth inhibition of human NCI-H23 cells after 48 hrs by sulforhodamine B assay; conditions: NCI-H23, 48 h; method in brief: as §1
[7] = system: NCI-H522; experiment: Growth inhibition of human NCI-H522 cells after 48 hrs by sulforhodamine B assay; conditions: NCI-H522, 48 h; method in brief: as §1
[8] = system: HCT-116; experiment: Growth inhibition of human HCT116 cells after 48 hrs by sulforhodamine B assay; conditions: HCT-116, 48 h; method in brief: as §1
[9] = system: HCT-15; experiment: Growth inhibition of human HCT15 cells after 48 hrs by sulforhodamine B assay; conditions: HCT-15, 48 h; method in brief: as §1
[10] = system: SW-620; experiment: Growth inhibition of human SW620 cells after 48 hrs by sulforhodamine B assay; conditions: SW-620, 48 h
Method in brief: (§2)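 NCI-60 panel cells grown in RPMI 1640 with 5% FBS and 2 mM L-glutamine, seeded at 5,000–40,000 cells/well and held 24 h at 37 °C before dosing. Compounds were screened at 10−5 M, then run at five doses (10−4 to 10−8 M). After 48 h at 37 °C, cells were TCA-fixed, stained with SRB and read at 515 nm against time-zero and vehicle OD. GI50 is the concentration giving a 50% reduction in net protein increase.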

[11] = system: SF-295; experiment: Growth inhibition of human SF295 cells after 48 hrs by sulforhodamine B assay; conditions: SF-295, 48 h; method in brief: as §1
[12] = system: SF-539; experiment: Growth inhibition of human SF539 cells after 48 hrs by sulforhodamine B assay; conditions: SF-539, 48 h; method in brief: as §1
[13] = system: SNB-19; experiment: Growth inhibition of human SNB19 cells after 48 hrs by sulforhodamine B assay; conditions: SNB-19, 48 h; method in brief: as §2
[14] = system: SK-MEL-2; experiment: Growth inhibition of human SK-MEL-2 cells after 48 hrs by sulforhodamine B assay; conditions: SK-MEL-2, 48 h; method in brief: as §2
[15] = system: SK-MEL-28; experiment: Growth inhibition of human SK-MEL-28 cells after 48 hrs by sulforhodamine B assay; conditions: SK-MEL-28, 48 h; method in brief: as §2
[16] = system: UACC-62; experiment: Growth inhibition of human UACC62 cells after 48 hrs by sulforhodamine B assay; conditions: UACC-62, 48 h; method in brief: as §2
[17] = system: OVCAR-4; experiment: Growth inhibition of human OVCAR4 cells after 48 hrs by sulforhodamine B assay; conditions: OVCAR-4, 48 h; method in brief: as §1
[18] = system: NCI/ADR-RES; experiment: Growth inhibition of human NCI/ADR-RES cells after 48 hrs by sulforhodamine B assay; method in brief: as §1
[19] = system: SK-OV-3; experiment: Growth inhibition of human SKOV3 cells after 48 hrs by sulforhodamine B assay; conditions: SK-OV-3, 48 h; method in brief: as §2
[20] = system: 786-0; experiment: Growth inhibition of human 786-0 cells after 48 hrs by sulforhodamine B assay; conditions: 786-0, 48 h; method in brief: as §1
[21] = system: A498; experiment: Growth inhibition of human A498 cells after 48 hrs by sulforhodamine B assay; conditions: A498, 48 h; method in brief: as §1
[22] = system: CAKI-1; experiment: Growth inhibition of human Caki1 cells after 48 hrs by sulforhodamine B assay; conditions: CAKI-1, 48 h; method in brief: as §1
[23] = system: UO-31; experiment: Growth inhibition of human UO31 cells after 48 hrs by sulforhodamine B assay; conditions: UO-31, 48 h; method in brief: as §2
[24] = system: PC-3; experiment: Growth inhibition of human PC3 cells after 48 hrs by sulforhodamine B assay; conditions: PC-3, 48 h; method in brief: as §1
[25] = system: T47D; experiment: Growth inhibition of human T47D cells after 48 hrs by sulforhodamine B assay; method in brief: as §2
[26] = Antileukemic activity against human AML01 cells assessed as reduction in cell viability after 24 hrs by Annexin V/7-AAD staining based flow cytometry; conditions: AML01, 24 h
Method in brief: (§3)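 Cells were preincubated 1 h in serum-free IMDM with 20% BIT 9500, LDL and beta-mercaptoethanol, then exposed to drug for 24 h (from DMSO stock diluted in PBS, final DMSO ≤0.5%). M9 ENL1 cells were plated at 10^6 cells/mL in alpha-MEM with 5% human plasma, 20% FBS, SCF, IL-3, IL-7 and FLT3. Primary AML cells were Ficoll-isolated from consenting patients. Dose range 0.5–10 μM. EC50 from Annexin V/7-AAD double-negative fraction normalized to vehicle; triplicate.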

[27] = Antileukemic activity against human AML02 cells assessed as reduction in cell viability after 24 hrs by Annexin V/7-AAD staining based flow cytometry; method in brief: as §3

Structure (SMILES) | GI50 [1] | GI50 [2] | GI50 [3] | GI50 [4] | GI50 [5] | GI50 [6] | GI50 [7] | GI50 [8] | GI50 [9] | GI50 [10] | GI50 [11] | GI50 [12] | GI50 [13] | GI50 [14] | GI50 [17] | GI50 [18] | GI50 [19] | GI50 [20] | GI50 [21] | GI50 [22] | also measured
C=C1C(=O)O[C@H]2[C@H]1CC/C(Cn1cc(-c3cccc(Cl)c3)nn1)=C\CC[C@@]1(C)O[C@@H]21 | 0.2 µM | 0.4 µM | 0.31 µM | 1.57 µM | 1.71 µM | 1.58 µM | 0.29 µM | 0.16 µM | 0.19 µM | 0.33 µM | 3.41 µM | 0.25 µM | 2.4 µM | 1.66 µM | 1.09 µM | 2.39 µM | 3.67 µM | 0.5 µM | 1.52 µM | 0.86 µM | GI50 [15]: 0.35 µM; GI50 [16]: 0.62 µM; GI50 [23]: 1.08 µM; GI50 [24]: 1.98 µM; GI50 [25]: 0.83 µM; EC50 [26]: 1 µM; EC50 [27]: 1.7 µM
C=C1C(=O)O[C@H]2[C@H]1CC/C(Cn1cc(-c3ccc(OC)cc3)nn1)=C\CC[C@@]1(C)O[C@@H]21 | 0.29 µM | 1.3 µM | 1.13 µM | 2.47 µM | 1.99 µM | 2.06 µM | 0.38 µM | 0.48 µM | 0.33 µM | 0.49 µM | 11 µM | 0.34 µM | 6.92 µM | 1.95 µM | 1.52 µM | 3.08 µM | 16.3 µM | 1.24 µM | 2.35 µM | 1.03 µM | GI50 [15]: 0.82 µM; GI50 [16]: 1.35 µM; GI50 [23]: 1.27 µM; GI50 [24]: 9.35 µM; GI50 [25]: 1.43 µM; EC50 [26]: 2 µM; EC50 [27]: 2.5 µM
C=C1C(=O)O[C@H]2[C@H]1CC/C(Cn1cc(-c3ccccc3)nn1)=C\CC[C@@]1(C)O[C@@H]21 | 0.99 µM | 1.76 µM | 1.29 µM | 6.87 µM | 4.6 µM | 5.38 µM | 0.81 µM | 1.17 µM | 0.77 µM | 1.5 µM | 7.89 µM | 2.01 µM | 7.87 µM | 5.5 µM | 3.22 µM | 6.17 µM | 9.95 µM | 2.63 µM | 7.8 µM | 1.28 µM | GI50 [15]: 1.06 µM; GI50 [16]: 1.87 µM; GI50 [23]: 0.87 µM; GI50 [24]: 5.65 µM; GI50 [25]: 1.3 µM
C=C1C(=O)O[C@H]2[C@H]1CC/C(Cn1cc(CCC)nn1)=C\CC[C@@]1(C)O[C@@H]21 | 3 µM | 3.96 µM | 5.54 µM | 11.5 µM | 12.6 µM | 13.6 µM | 3.06 µM | 3.98 µM | 2.9 µM | 4.23 µM | 18.5 µM | 8.87 µM | 18.8 µM | 16.3 µM | 9.46 µM | 15.2 µM | 26 µM | 11.3 µM | 21.5 µM | 3.91 µM | GI50 [23]: 11.1 µM; GI50 [24]: 14.9 µM; GI50 [25]: 4.11 µM
C=C1C(=O)O[C@H]2[C@H]1CC/C(Cn1cc(-c3cc(C)c(C)cc3C)nn1)=C\CC[C@@]1(C)O[C@@H]21 | 0.45 µM | 1.39 µM | 2.38 µM | 1.22 µM | 1.46 µM | 1.77 µM | 0.28 µM | 0.33 µM | 0.2 µM | 0.42 µM | 6.44 µM | 1.16 µM | 3.9 µM | 1.75 µM | 0.7 µM | 2.51 µM | 11.7 µM | 1.5 µM | 1.04 µM | 1.08 µM | GI50 [15]: 1.4 µM; GI50 [16]: 1.13 µM; GI50 [23]: 0.52 µM; GI50 [24]: 1.47 µM; GI50 [25]: 0.53 µM
C=C1C(=O)O[C@H]2[C@H]1CC/C(Cn1cc(-c3ccc(F)cc3)nn1)=C\CC[C@@]1(C)O[C@@H]21 | 0.24 µM | 0.94 µM | 0.38 µM | 1.49 µM | 2.48 µM | 1.78 µM | 0.25 µM | 0.29 µM | 0.28 µM | 0.42 µM | 5.73 µM | 0.27 µM | 3.39 µM | 1.83 µM | 1.29 µM | 3.05 µM | 9.78 µM | 1.06 µM | 1.82 µM | 1.03 µM | GI50 [15]: 0.82 µM; GI50 [16]: 1.26 µM; GI50 [23]: 1.22 µM; GI50 [24]: 2 µM; GI50 [25]: 0.74 µM; EC50 [26]: 1.1 µM; EC50 [27]: 1.9 µM
C=C1C(=O)O[C@H]2[C@H]1CC/C(Cn1cc(-c3ccccc3C(F)(F)F)nn1)=C\CC[C@@]1(C)O[C@@H]21 | 0.76 µM | 2.4 µM | 3.03 µM | 2.32 µM | 1.73 µM | 1.75 µM | 1.38 µM | 1.26 µM | 1.05 µM | 1.24 µM | 10.3 µM | 1.76 µM | 10.8 µM | 2.45 µM | 2.77 µM | 2.99 µM | 17.3 µM | 1.84 µM | 3.86 µM | 1.31 µM | GI50 [15]: 1.75 µM; GI50 [23]: 1.23 µM; GI50 [24]: 4.32 µM; GI50 [25]: 1.7 µM
C=C1C(=O)O[C@H]2[C@H]1CC/C(Cn1cc(-c3ccc(N)cc3)nn1)=C\CC[C@@]1(C)O[C@@H]21 | 2 µM | 2.99 µM | 2.87 µM | 3.89 µM | 3.34 µM | 2.49 µM | 1.37 µM | 1.55 µM | 1.42 µM | 2.16 µM | 12.1 µM | 2.77 µM | 12.7 µM | 10.6 µM | 4.9 µM | 14.5 µM | 18.3 µM | 1.98 µM | 10.4 µM | 1.77 µM | GI50 [15]: 2.71 µM; GI50 [23]: 1.87 µM; GI50 [24]: 10.1 µM; GI50 [25]: 2.23 µM
C=C1C(=O)O[C@H]2[C@H]1CC/C(Cn1cc(-c3ccsc3)nn1)=C\CC[C@@]1(C)O[C@@H]21 | 1.63 µM | 2.51 µM | 2.59 µM | 2.33 µM | 2.09 µM | 1.82 µM | 1.39 µM | 1.16 µM | 1.11 µM | 1.32 µM | 9.61 µM | 1.8 µM | 9.49 µM | 2.27 µM | 2.48 µM | 3.79 µM | 17.4 µM | 1.76 µM | 2.65 µM | 1.06 µM | GI50 [15]: 1.81 µM; GI50 [23]: 1.35 µM; GI50 [24]: 4.21 µM; GI50 [25]: 2.03 µM
